Key:
COX-1 [1] = target: T1, COX-1 (Ovis aries, UniProt P05979); details: already reported; cited from earlier work
T1 sequence (P05979 25-600): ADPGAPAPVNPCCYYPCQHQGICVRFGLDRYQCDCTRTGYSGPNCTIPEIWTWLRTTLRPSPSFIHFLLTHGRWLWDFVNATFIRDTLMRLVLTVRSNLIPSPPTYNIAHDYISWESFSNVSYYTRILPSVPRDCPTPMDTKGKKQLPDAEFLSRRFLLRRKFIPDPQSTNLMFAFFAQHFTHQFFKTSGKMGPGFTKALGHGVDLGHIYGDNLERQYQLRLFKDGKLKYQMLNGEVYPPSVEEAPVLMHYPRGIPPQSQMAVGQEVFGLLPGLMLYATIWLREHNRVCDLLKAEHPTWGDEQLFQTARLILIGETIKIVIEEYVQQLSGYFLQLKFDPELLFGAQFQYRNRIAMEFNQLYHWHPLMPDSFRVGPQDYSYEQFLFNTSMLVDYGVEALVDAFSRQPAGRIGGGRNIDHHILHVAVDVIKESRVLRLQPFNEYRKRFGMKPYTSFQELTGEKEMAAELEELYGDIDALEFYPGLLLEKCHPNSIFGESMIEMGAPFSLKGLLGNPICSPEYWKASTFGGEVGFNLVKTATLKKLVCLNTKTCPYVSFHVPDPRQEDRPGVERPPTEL

COX-2 = target: T2, COX-2 (Mus musculus, UniProt Q05769); assay: COX-2 inhibition, conversion of [14C]-arachidonic acid to [14C]-prostaglandins; type: biochemical, murine; details: 25 μM concentration
T2 sequence (Q05769 18-604): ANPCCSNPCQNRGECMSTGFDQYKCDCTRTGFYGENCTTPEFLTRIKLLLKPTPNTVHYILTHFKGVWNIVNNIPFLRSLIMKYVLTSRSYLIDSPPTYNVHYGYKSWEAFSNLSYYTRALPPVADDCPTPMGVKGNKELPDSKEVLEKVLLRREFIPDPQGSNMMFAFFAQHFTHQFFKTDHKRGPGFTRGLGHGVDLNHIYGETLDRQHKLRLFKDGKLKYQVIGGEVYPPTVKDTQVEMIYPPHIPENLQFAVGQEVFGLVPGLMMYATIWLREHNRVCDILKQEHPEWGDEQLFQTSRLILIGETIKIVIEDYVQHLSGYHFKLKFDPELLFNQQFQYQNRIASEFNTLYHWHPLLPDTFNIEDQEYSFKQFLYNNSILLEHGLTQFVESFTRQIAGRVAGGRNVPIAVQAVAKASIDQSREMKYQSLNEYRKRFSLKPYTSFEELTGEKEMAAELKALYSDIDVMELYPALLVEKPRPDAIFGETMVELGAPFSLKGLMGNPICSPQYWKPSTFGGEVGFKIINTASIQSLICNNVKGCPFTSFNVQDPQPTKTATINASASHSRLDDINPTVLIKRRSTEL
Summary of the method: (§1)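 Carbaborane esters of indomethacin screened at 25 μM against ovine COX-1 and murine COX-2, measuring conversion of [14C]-arachidonic acid to [14C]-prostaglandins. Reactions were stopped, then substrate consumption was read by thin-layer chromatography.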

[2] = NMR stability measurements in wet methanol; type: physicochemical; details: assay timescale
COX-1 [3] = target: T1, COX-1; assay: COX-1 inhibition, conversion of [14C]-arachidonic acid to [14C]-prostaglandins; type: biochemical, ovine; details: 25 μM concentration
Summary of the method: as §1

Compound	IC50 COX-1 (COX-1 [1])	COX-2 inhibition in screen (COX-2)	stability in wet methanol (NMR) [2]	COX-1 inhibition in screen (COX-1 [3])
COc1ccc2c(c1)c(CC(=O)Oc1ccccc1)c(C)n2C(=O)c1ccc(Cl)cc1 [compound 10]	inactive	–	–	–
2-{1-[(4-Chlorophenyl)carbonyl]-5-methoxy-2-methyl-1H-indol-3-yl}acetic acid 1-(1,2-dicarba-closo-dodecaboranyl) ester [5o]	–	by far the best COX-inhibition	stable	by far the best COX-inhibition

From paper PMC3401020 (Bioorganic & medicinal chemistry, 2011)
